Our source for the Activity and MIC values is ChEMBL document CHEMBL1240384, “Inhibition of Porphyromonas gingivalis biofilm by oxantel” (2010).

Converted amounts (≈) assume the structure as drawn. “And” between values parts separate entries of the source, which are not always exact repeats. Equal entries are not always repeated. The source made the active and inactive calls.

What all share (type): functional
Assay [1] concerns Porphyromonas gingivalis. The experiment in a line: Antimicrobial activity against Porphyromonas gingivalis assessed as reduction in biovolume at 12.5 uM after 18 hrs. A digest of the protocol:
(§1)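 Three-channel flow cell inoculated with 1 ml of exponential ATCC 33277 culture at 5 × 10^8 cells/ml, left 1 h, then fed 0.2 ml/min of 5×-diluted supplemented brain heart infusion. At 18 h, 1 ml of 12.5 or 125 μM compound in sterile water (water control) was injected per channel for 30 min, followed by a 10 min medium wash. BacLight in situ, CLSM (63×, 2 μm sections, 488/568 nm), five random images per replicate, COMSTAT analysis; mean ± SD of three biological replicates.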

In assay [2] the test system is Porphyromonas gingivalis. The assay is described as follows: Antimicrobial activity against Porphyromonas gingivalis assessed as reduction in thickness of biofilm at 12.5 uM after 18 hrs. A digest of the protocol: as §1
Assay [3] concerns Porphyromonas gingivalis. The experiment in a line: Antimicrobial activity against Porphyromonas gingivalis assessed as surface area/biovolume ratio at 12.5 uM after 18 hrs. The procedure, abridged: as §1
Assay [4] relates to Porphyromonas gingivalis. The assay is described as follows: Antimicrobial activity against Porphyromonas gingivalis assessed as reduction in surface area of substratum occupied by cells at 12.5 uM after 18 hrs. More on the design: scale not given: the % may be the effect or the level left. A digest of the protocol: as §1
The test system of assay [5] is Porphyromonas gingivalis. The assay is described as follows: Antimicrobial activity against Porphyromonas gingivalis assessed as reduction in average number of microcolonies at 12.5 uM after 18 hrs. A digest of the protocol:
as §1

Assay [6] concerns Porphyromonas gingivalis. The experiment in a line: Antimicrobial activity against Porphyromonas gingivalis assessed as reduction in average number of microcolony area at 12.5 uM after 18 hrs. The procedure, abridged:
as §1

In assay [7] the test system is Porphyromonas gingivalis. The experiment in a line: Antimicrobial activity against Porphyromonas gingivalis W50. A digest of the protocol: (§2)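 Planktonic growth of P. gingivalis ATCC 33277 (fimbriated) and W50 (afimbriated) in 96-well plates, starting inoculum ~5.0 × 10^7 CFU per well. MIC determined, and mean generation time measured with DMSO alone or with drug at 31.25 and 62.5 μM. MGT differences were tested at P < 0.05.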

In assay [8] the test system is Porphyromonas gingivalis. The experiment in a line: Antimicrobial activity against Porphyromonas gingivalis W50 assessed as mean generation time at 31.25 uM. The procedure, abridged:
as §2

Assay [9] relates to Porphyromonas gingivalis. The assay is described as follows: Antimicrobial activity against Porphyromonas gingivalis W50 assessed as mean generation time at 62.5 uM. A digest of the protocol:
as §2

The subject of assay [10] is Porphyromonas gingivalis. The experiment in a line: Antimicrobial activity against Porphyromonas gingivalis ATCC 33277. The procedure, abridged:
as §2

For assay [11], the system named is Porphyromonas gingivalis. The assay is described as follows: Antimicrobial activity against Porphyromonas gingivalis ATCC 33277 assessed as mean generation time at 31.25 uM. The procedure, abridged:
as §2

Assay [12] deals with Porphyromonas gingivalis. The experiment in a line: Antimicrobial activity against Porphyromonas gingivalis ATCC 33277 assessed as mean generation time at 62.5 uM. A digest of the protocol:
as §2

Assay [13] has as its system Porphyromonas gingivalis. The assay is described as follows: Antimicrobial activity against Porphyromonas gingivalis ATCC 33277 assessed as reduction of biofilm formation after 24 hrs. The procedure, abridged:
(§3)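 Static 96-well biofilm model with P. gingivalis ATCC 33277, grown 24 h with drug. Biofilm mass was quantified by crystal violet. Results are means of 12 replicates, compared with untreated and DMSO controls by one-way ANOVA with Scheffe multiple comparison.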

Assay [14] concerns Porphyromonas gingivalis. The assay is described as follows: Antimicrobial activity against Porphyromonas gingivalis ATCC 33277 assessed as reduction of biofilm formation at 125 uM after 24 hrs. A digest of the protocol: as §3
Assay [15] has as its system Porphyromonas gingivalis. The experiment in a line: Antimicrobial activity against Porphyromonas gingivalis ATCC 33277 assessed as reduction of biofilm formation at 0.1 uM after 24 hrs. A digest of the protocol:
as §3

The test system of assay [16] is Porphyromonas gingivalis. The experiment in a line: Antimicrobial activity against Porphyromonas gingivalis assessed as reduction in surface area of substratum occupied by cells at 125 uM after 18 hrs. More on the design: scale not given: the % may be the effect or the level left. The procedure, abridged:
as §1

The test system of assay [17] is Porphyromonas gingivalis. The experiment in a line: Antimicrobial activity against Porphyromonas gingivalis ATCC 33277 assessed as thickness of biofilm at 12.5 uM after 18 hrs by confocal laser scanning microscopy. The procedure, abridged: as §1
Assay [18] deals with Porphyromonas gingivalis. The assay is described as follows: Antimicrobial activity against Porphyromonas gingivalis ATCC 33277 assessed as thickness of biofilm at 125 uM after 18 hrs by confocal laser scanning microscopy. The procedure, abridged:
as §1

Turning to `Cc1ncc([N+](=O)[O-])n1CCO` [METRONIDAZOLE], the Activity turned out to be 2.19 µm3/µm2 in the assay on Porphyromonas gingivalis [1]; 2.17 µm in the assay on Porphyromonas gingivalis [2]; 1.63 µm2/µm3 in the assay on Porphyromonas gingivalis [3]; 27.4% with Porphyromonas gingivalis [4]; 23.7 count in the assay with Porphyromonas gingivalis [5]; 102 µm2 in the assay with Porphyromonas gingivalis [6].
For orientation: MIC means the smallest concentration in the dilution series that meets the test's criterion for growth inhibition. Take `Cc1ccsc1/C=C/C1=NCCCN1C` [MORANTEL]: the MIC against Porphyromonas gingivalis [7] amounted to 2800 µM (≈ 617 µg/mL). In addition, the Activity in the assay with Porphyromonas gingivalis [8] is 11 h; with Porphyromonas gingivalis [9] it was 11.3 h.
As to `CN1CCCN=C1/C=C/c1cccc(O)c1` [OXANTEL], the MIC against Porphyromonas gingivalis [7] amounted to 112 µM (≈ 24.2 µg/mL); in the assay with Porphyromonas gingivalis [10], 125 µM (≈ 27 µg/mL). For the same compound, the Activity with Porphyromonas gingivalis [8] is 19.2 h; in the assay with Porphyromonas gingivalis [11], 10 h; in the assay with Porphyromonas gingivalis [9], 23.8 h; in the assay with Porphyromonas gingivalis [12], 24 h; in the assay on Porphyromonas gingivalis [13], “Dose-dependent effect”; with Porphyromonas gingivalis [1] it was 1.44 µm3/µm2. In addition, the Activity with Porphyromonas gingivalis [2] was 0.83 µm; in the assay with Porphyromonas gingivalis [3], 2.31 µm2/µm3; in the assay with Porphyromonas gingivalis [4], 33.2%; in the assay with Porphyromonas gingivalis [5], 18.3 count; in the assay with Porphyromonas gingivalis [6], 124 µm2; in the assay on Porphyromonas gingivalis [16], 23.8% and 27%. The outcome with Porphyromonas gingivalis [14], in the assay with Porphyromonas gingivalis [15], in the assay with Porphyromonas gingivalis [17] and in the assay with Porphyromonas gingivalis [18] was Active.
`c1ccc2[nH]c(-c3cscn3)nc2c1` [THIABENDAZOLE] gave a minimum inhibitory concentration (MIC) with Porphyromonas gingivalis [7] greater than 3000 µM. The Activity in the assay on Porphyromonas gingivalis [8] is 6.8 h; in the assay with Porphyromonas gingivalis [9], 6.2 h.
